Data set [1] deals with Blood. As to the kind of experiment: Anti-platelet aggregation activity in rabbit venous blood assessed as inhibition of ADP-induced aggregation at 1.3 uM pre-treated for 2 mins followed by ADP addition by Born turbidimetric method relative to control. The data set is classed as functional. The following applies: Oryctolagus cuniculus. Summed up: (§1)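 Platelet-rich plasma from male rabbit (2–3 kg) ear-vein blood, citrate anticoagulated (3.8%, 9:1), spun 1000 rpm 10 min at room temperature; platelet-poor plasma (3000 rpm 10 min) as blank. Compound at 1.3 µM, from DMSO solution (DMSO 0.5% v/v vehicle control), preincubated 2 min in PRP before inducer. Inhibition% = (1 − D/S) × 100, where S is aggregation with solvent.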

For data set [2], the system named is Blood. As to the kind of experiment: Anti-platelet aggregation activity in rabbit venous blood assessed as inhibition of arachidonic acid-induced aggregation at 1.3 uM pre-treated for 2 mins followed by ADP addition by Born turbidimetric method relative to control. The data set is classed as functional. The following applies: Oryctolagus cuniculus. Summed up:
as §1

In data set [3] the test system is Blood. As to the kind of experiment: Anti-platelet aggregation activity in rabbit venous blood assessed as inhibition of collagen-induced aggregation at 1.3 uM pre-treated for 2 mins followed by ADP addition by Born turbidimetric method relative to control. The data set is classed as functional. The following applies: Oryctolagus cuniculus. The gist of the method: as §1

The test system of data set [4] is Blood. As to the kind of experiment: Anti-platelet aggregation activity in rabbit venous blood assessed as inhibition of ADP-induced aggregation pre-treated for 2 mins followed by ADP addition by Born turbidimetric method. The data set is classed as functional, tissue-based. Conditions: Oryctolagus cuniculus. Summed up: (§2)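 Rabbit PRP Born turbidimetry with the same 2 min compound preincubation. ADP or arachidonic acid as inducer. Compounds tested at 1.3, 0.65 and 0.325 µM. Inhibition% = (1 − D/S) × 100 versus the solvent control, and IC50 calculated from these inhibition rates.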

In data set [5] the test system is Blood. As to the kind of experiment: Anti-platelet aggregation activity in rabbit venous blood assessed as inhibition of arachidonic acid-induced aggregation pre-treated for 2 mins followed by ADP addition by Born turbidimetric method. The data set is classed as functional, tissue-based. Conditions: Oryctolagus cuniculus. The gist of the method: as §2
Data set [6] can be described thus: Cytotoxicity against mouse L929 cells assessed as cell survival at 10 uM incubated for 48 hrs by CCK-8 assay relative to control. The data set is classed as cell-based. Conditions: read-out: Activity. The gist of the method: (§3)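 L929 mouse fibroblasts seeded at 10,000 cells/well in RPMI-1640 and allowed to attach 24 h at 37 °C. Compounds then added at 10 and 100 µM for 48 h at 37 °C. Medium replaced with fresh medium, CCK-8 added, 30 min further incubation, absorbance read at 450 nm. Viability = Abs(test)/Abs(control) × 100%.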
(In general: Tetrazolium assays rely on reduction of a dye to a coloured formazan, in cell work by metabolically active cells.)

Data set [7] can be described thus: Cytotoxicity against mouse L929 cells assessed as cell survival at 100 uM incubated for 48 hrs by CCK-8 assay relative to control. The data set is classed as cell-based. The following applies: read-out: Activity. The gist of the method: as §3

For 22 compounds, inhibition, IC50 and viability results are on record in ChEMBL document CHEMBL4823317, “Synthesis, in vitro cytotoxicity and biological evaluation of twenty novel 1,3-benzenedisulfonyl piperazines as antiplatelet agents” (Bioorg Med Chem, 2021).

A word on the inhibition: it is the drop in the measured response relative to a control, in per cent. With `CCN1CCN(S(=O)(=O)c2ccc(OC)c(S(=O)(=O)N3CCN(CC)CC3)c2)CC1`, the inhibition at 1.3 µM was determined as 24.3% with Blood [1], 22.4% in the data set with Blood [2] and 42.6% in the data set with Blood [3].
In general, IC50 refers to the point on the concentration scale where inhibition reaches its midpoint. `COc1ccc(S(=O)(=O)N2CCN(Cc3ccccc3)CC2)cc1S(=O)(=O)N1CCN(Cc2ccccc2)CC1`: the inhibition at 1.3 µM in the data set with Blood [1] was determined as 33.2%; in the data set with Blood [2], 38.5%; in the data set on Blood [3], 22.8%. The IC50 in the data set with Blood [4] was 1150 nM; with Blood [5] it was 330 nM. Also, in data set [6], the viability at 48 h, 10 µM was found to be 55.6%. Further, in data set [7], the viability at 48 h, 100 µM was determined as 22.2%.
In the case of `CCOc1ccc(S(=O)(=O)N2CCN(CC)CC2)cc1S(=O)(=O)N1CCN(CC)CC1`, the inhibition at 1.3 µM in the data set with Blood [1] came out at 28.8%; with Blood [2], 29.9%; with Blood [3] it was 41.7%.
Regarding `COc1ccc(S(=O)(=O)N2CCN(C(C)C)CC2)cc1S(=O)(=O)N1CCN(C(C)C)CC1`, the inhibition at 1.3 µM in the data set on Blood [1] worked out at 28.4%; with Blood [2], 27.1%; with Blood [3], 49.4%.
`COc1ccc(S(=O)(=O)N2CCN(c3ccc(C)cc3)CC2)cc1S(=O)(=O)N1CCN(c2ccc(C)cc2)CC1`: the inhibition at 1.3 µM with Blood [1] is 30.4%; with Blood [2] it was 34.1%; in the data set on Blood [3], 32.6%. In addition, the IC50 in the data set on Blood [5] was 680 nM.
With `COc1ccc(S(=O)(=O)N2CCN(c3cccc(C)c3)CC2)cc1S(=O)(=O)N1CCN(c2cccc(C)c2)CC1`, the inhibition at 1.3 µM with Blood [1] turned out to be 21.1%; with Blood [2], 33.7%; in the data set with Blood [3] it was 54.2%. For the same compound, the concentration for half-maximal inhibition (IC50) in the data set with Blood [5] came to 710 nM. Also, in data set [6], the viability at 48 h, 10 µM was 85.2%. Also, in data set [7], the viability at 48 h, 100 µM turned out to be 66.7%.
As to `CCOc1ccc(S(=O)(=O)N2CCN(Cc3ccccc3)CC2)cc1S(=O)(=O)N1CCN(Cc2ccccc2)CC1`, the inhibition at 1.3 µM in the data set on Blood [1] was found to be 24%; with Blood [2] it was 20.1%; in the data set on Blood [3], 49.8%. The viability at 48 h, 10 µM in data set [6] worked out at 55.6%. Also, in data set [7], the viability at 48 h, 100 µM was found to be 22.2%.
Regarding `COc1ccc(S(=O)(=O)N2CCN(C)CC2)cc1S(=O)(=O)N1CCN(C)CC1`, the figures for the inhibition at 1.3 µM with Blood [1], with Blood [2] and with Blood [3] were 38.2%, 29.5% and 52.6%, respectively. The IC50 with Blood [4] came to 980 nM. Further, in data set [6], the viability at 48 h, 10 µM amounted to 77.8%. Besides, the viability at 48 h, 100 µM in data set [7] was determined as 33.3%.
With `COc1ccccc1N1CCN(S(=O)(=O)c2ccc(OC)c(S(=O)(=O)N3CCN(c4ccccc4OC)CC3)c2)CC1`, the values for the inhibition at 1.3 µM in the data set on Blood [1], with Blood [2] and in the data set on Blood [3] were 28.7%, 28.1% and 27.6%, respectively.
For `COc1ccc(S(=O)(=O)N2CCN(c3ccccc3C)CC2)cc1S(=O)(=O)N1CCN(c2ccccc2C)CC1`, the inhibition at 1.3 µM in the data set on Blood [1] is 38.9%; in the data set on Blood [2] it was 36.9%; in the data set on Blood [3], 32.1%. Also, the IC50 was 950 nM in the data set on Blood [4] and 360 nM in the data set with Blood [5].
`CCOc1ccc(S(=O)(=O)N2CCN(c3ccccc3)CC2)cc1S(=O)(=O)N1CCN(c2ccccc2)CC1`: the values for the inhibition at 1.3 µM in the data set with Blood [1], in the data set on Blood [2] and in the data set on Blood [3] were 40.1%, 23.6% and 26.9%, respectively. Further, the IC50 in the data set on Blood [4] was 910 nM.
As for `CCOc1ccc(S(=O)(=O)N2CCN(c3ccccc3F)CC2)cc1S(=O)(=O)N1CCN(c2ccccc2F)CC1`, the inhibition at 1.3 µM in the data set with Blood [1] came to 21%; with Blood [2], 25.8%; in the data set with Blood [3] it was 50.3%. Also, the viability at 48 h, 10 µM in data set [6] is 70.4%. In addition, the viability at 48 h, 100 µM in data set [7] stood at 3.7%.
As to `COc1ccc(S(=O)(=O)N2CCN(c3ccccc3F)CC2)cc1S(=O)(=O)N1CCN(c2ccccc2F)CC1`, the figures for the inhibition at 1.3 µM with Blood [1], in the data set with Blood [2] and in the data set with Blood [3] were 28%, 40.6% and 28.8%, respectively. Moreover, in the data set with Blood [5], the IC50 was 480 nM. The viability at 48 h, 10 µM in data set [6] was 77.8%. Also, the viability at 48 h, 100 µM in data set [7] came to 66.7%.
In the case of `CCOc1ccc(S(=O)(=O)N2CCN(c3ccccc3OC)CC2)cc1S(=O)(=O)N1CCN(c2ccccc2OC)CC1`, the inhibition at 1.3 µM in the data set with Blood [1] turned out to be 25.5%; with Blood [2], 23.1%; in the data set with Blood [3], 25.2%.
Regarding `CCOc1ccc(S(=O)(=O)N2CCN(c3ccc(C)cc3)CC2)cc1S(=O)(=O)N1CCN(c2ccc(C)cc2)CC1`, the values for the inhibition at 1.3 µM in the data set on Blood [1], in the data set with Blood [2] and with Blood [3] were 43.6%, 43% and 28.5%, respectively. The IC50 in the data set on Blood [4] is 720 nM; in the data set on Blood [5] it was 260 nM. The viability at 48 h, 10 µM in data set [6] amounted to 51.8%. For the same compound, the viability at 48 h, 100 µM in data set [7] was determined as 7.4%.
With `CCOc1ccc(S(=O)(=O)N2CCN(C)CC2)cc1S(=O)(=O)N1CCN(C)CC1`, the inhibition at 1.3 µM in the data set with Blood [1] was 24.5%; in the data set with Blood [2], 18.1%; in the data set with Blood [3], 29.5%.
Consider `CCOc1ccc(S(=O)(=O)N2CCN(c3ccccc3C)CC2)cc1S(=O)(=O)N1CCN(c2ccccc2C)CC1`, for which the inhibition at 1.3 µM was 28.9% with Blood [1], 33.1% in the data set on Blood [2] and 41.6% in the data set with Blood [3]. The IC50 with Blood [5] came to 650 nM.
`CCOc1ccc(S(=O)(=O)N2CCN(C(C)C)CC2)cc1S(=O)(=O)N1CCN(C(C)C)CC1`: the inhibition at 1.3 µM in the data set with Blood [1] was 36.4%; in the data set with Blood [2] it was 24.9%; with Blood [3] it was 39%. For the same compound, in the data set on Blood [4], the IC50 stood at 800 nM.
Regarding `CCOc1ccc(S(=O)(=O)N2CCN(c3cccc(C)c3)CC2)cc1S(=O)(=O)N1CCN(c2cccc(C)c2)CC1`, the inhibition at 1.3 µM with Blood [1] was 50.3%; in the data set with Blood [2] it was 34.8%; in the data set on Blood [3], 48.8%. In addition, the figures for the IC50 in the data set on Blood [4] and with Blood [5] were 450 nM and 430 nM, respectively. Further, in data set [6], the viability at 48 h, 10 µM is 56.6%. Further, the viability at 48 h, 100 µM in data set [7] was found to be 33.3%.
`COc1ccc(S(=O)(=O)N2CCN(c3ccccc3)CC2)cc1S(=O)(=O)N1CCN(c2ccccc2)CC1`: the inhibition at 1.3 µM in the data set with Blood [1] is 27.9%; with Blood [2] it was 15.7%; in the data set on Blood [3], 20.4%.
Regarding `CC(=O)Oc1ccccc1C(=O)O` [ASPIRIN], the inhibition at 1.3 µM in the data set with Blood [1] was 46.3%; in the data set with Blood [2], 38.5%; in the data set on Blood [3], 49.1%. Further, the 50% inhibitory concentration (IC50) in the data set with Blood [4] stood at 440 nM; in the data set with Blood [5] it was 430 nM.
The matching figures for `COc1ccc(C(=O)NCc2cccnc2)cc1C(=O)NCc1cccnc1` [PICOTAMIDE]: 45.5%, 37.1%, 49.2%, 470 nM and 340 nM.
